Measurements published in publication PMC5621765 (Nature biomedical engineering, 2017).
One block for each molecule: values may come before it.

Key:
[1] = target: mouse MMP9 (Mus musculus, UniProt P41245); experiment: Cleavage of substrate by mouse MMP9; assay type: biochemical
[2] = system: OVCAR-8 conditioned media; experiment: Cleavage of MMP9 substrate by OVCAR-8 conditioned media; assay type: biochemical, human
[3] = system: OVCAR-8 tumour nodules; experiment: HE4 blood ELISA in orthotopic OVCAR-8 ovarian cancer model; assay type: in vivo, mouse; conditions: blood biomarker, plasma ELISA; n = 10
Outline: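 Female NCr nude mice, 3–4 weeks old, were injected intraperitoneally with 2 × 10⁶ luciferase-expressing OVCAR-8 cells; tumour burden was followed by IVIS luminescence. About 200 μL blood was spiked with EDTA to a final 5 mM and cells were pelleted. Plasma was stored at -20 °C, then HE4 measured by quantikine ELISA per kit protocol.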

Sequence of mouse MMP9 (P41245 108-730): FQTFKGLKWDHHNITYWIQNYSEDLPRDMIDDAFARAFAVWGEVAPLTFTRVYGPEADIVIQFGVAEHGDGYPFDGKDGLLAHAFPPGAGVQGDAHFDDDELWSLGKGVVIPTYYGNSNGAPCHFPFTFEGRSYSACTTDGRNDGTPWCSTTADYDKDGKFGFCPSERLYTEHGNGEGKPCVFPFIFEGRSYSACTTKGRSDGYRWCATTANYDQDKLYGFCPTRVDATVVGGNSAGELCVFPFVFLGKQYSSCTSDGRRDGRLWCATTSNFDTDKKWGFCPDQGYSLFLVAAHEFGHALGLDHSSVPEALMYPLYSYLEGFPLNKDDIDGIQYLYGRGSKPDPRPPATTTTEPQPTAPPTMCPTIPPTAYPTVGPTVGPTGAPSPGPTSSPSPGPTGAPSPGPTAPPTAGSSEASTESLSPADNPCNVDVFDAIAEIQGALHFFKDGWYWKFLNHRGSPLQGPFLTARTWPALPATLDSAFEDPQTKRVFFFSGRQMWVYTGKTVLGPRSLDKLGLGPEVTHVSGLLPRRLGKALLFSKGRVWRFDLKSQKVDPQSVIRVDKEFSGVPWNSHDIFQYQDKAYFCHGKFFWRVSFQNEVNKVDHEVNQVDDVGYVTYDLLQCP

- cleavage by mouse MMP9 [1]: cleaves
Molecule: 5FAM-GGPLGVRGKK(CPQ2)-PEG2-C [MMP9 substrate]
- cleavage by OVCAR-8 conditioned media [2]: can cleave

Molecule: CNC(=O)[C@@H](NC(=O)[C@H](CC(C)C)[C@H](O)C(=O)NO)C(C)(C)C [Marimistat, reference compound]
- inhibition of cleavage of MMP9 substrate by OVCAR-8 conditioned media [2]: can be inhibited

B1: HE4: clinical blood biomarker secreted by OVCAR-8 cells, measured by ELISA as comparator diagnostic (protein, UniProt Q14508 31-124, looked up)
WAP four-disulfide core …: EKTGVCPELQADQNCTQECVSDSECADNLKCCSAGCATFCSLPNDKEGSCPQVNINFPQLGLCRDQCQVDSQCPGQMKCCRNGCGKVSCVTPNF
- ROC-AUC at 2-weeks [3]: 0.51
- ROC-AUC at 3-weeks [3]: 0.93
